# Results from different studies.
# Compare with care: the assays were run in different laboratories.
# Organism: Trypanosoma brucei
# Effect on: parasite growth
Compound,assay,system,setting,quantity,result
OC1c2ccccc2CCc2ccccc21,,,,EC50,51300 nM
COC(=O)C1CCN(C(=O)c2ccc(N(CCO)Cc3cnc4nc(N)nc(N)c4n3)cc2)CC1,resazurin,,"10 µM, 72 h",inhibition,9%
N=C(N)c1ccc(OCCCCCOc2ccc(C(=N)N)cc2)cc1,resazurin,RHODESIENSE STIB900,,IC50,1.8 nM
COc1ccc(Oc2ccc(CNCc3cnc4nc(N)nc(N)c4n3)cc2)cc1,resazurin,,"10 µM, 72 h",inhibition,31%
CN(C)CCCN1c2ccccc2Sc2ccc(Cl)cc21,,,blood stage,EC50,4210 nM
COc1c(Br)cc(Br)cc1CN[C@H]1CCCN(c2nc3nc(Cl)ccc3[nH]2)C1,,,,EC50,40 nM
COc1cc(N2CCN(C(C)C)CC2)ccc1Nc1nc(Nc2ccc(F)cc2C(N)=O)c2cc[nH]c2n1,,,,EC50,200 nM
Cc1ccc2nc(-c3ccc(F)c(F)c3)c(CN3CCC(Cc4ccccc4)CC3)n2c1,,,48 h,EC50,16600 nM
N=C(N)c1ccc(OCCCCCOc2ccc(C(=N)N)cc2)cc1,,,,EC50,5.4 nM
Nc1nc(N)c2nc(CNc3ccc(C(=O)c4ccccc4)cc3)cnc2n1,resazurin,,"10 µM, 72 h",inhibition,76%
COc1cc(Nc2nccc(Nc3ccc4c(C)n[nH]c4c3)n2)cc(OC)c1OC,,,,EC50,631 nM
CCOC(=O)C1CCN(C(=O)c2ccc(N(C)Cc3cnc4nc(N)nc(N)c4n3)cc2)CC1,resazurin,,"10 µM, 72 h",inhibition,47%
Cc1ccc(C(=O)Nc2ccc(S(=O)(=O)O)c3cc(S(=O)(=O)O)cc(S(=O)(=O)O)c23)cc1NC(=O)c1cccc(NC(=O)Nc2cccc(C(=O)Nc3cc(C(=O)Nc4ccc(S(=O)(=O)O)c5cc(S(=O)(=O)O)cc(S(=O)(=O)O)c45)ccc3C)c2)c1,resazurin,,,IC50,60 nM
Clc1ccc2c(c1)N(CCCN1CCN(CCCc3ccccc3)CC1)c1ccccc1S2,,,,EC50,775 nM
COc1cc2c(cc1Nc1nc(Nc3ccsc3C(N)=O)c3cc[nH]c3n1)N(C(=O)CN(C)C)CCC2,,,,EC50,631 nM
O=C(Cn1ccnc1[N+](=O)[O-])NCc1ccccc1,,,,IC50,96000 nM
Nc1nc(N)c2nc(CNc3cccc4ccccc34)cnc2n1,resazurin,,"10 µM, 72 h",inhibition,31%
O=C(Nc1ccnc(C(F)(F)F)c1)Nc1cccc2c1OC(F)(F)O2,,RHODESIENSE STIB900,,IC50,14000 nM
COc1cc2c(cc1Nc1nc(N3CCc4ccccc43)c3cc[nH]c3n1)N(C(=O)CN(C)C)CC2,,,,EC50,100 nM
Cc1cc(NC(=O)Nc2ccc3c(c2)OC(F)(F)O3)cc(C(F)(F)F)n1,,RHODESIENSE STIB900,,IC50,5100 nM
CCS(=O)(=O)N(C)c1ccc(NC(=O)c2cccc(C(=N)N)c2)cc1OCc1ccc(C(=N)N)cc1,,,,IC50,500 nM
CS(=O)(=O)CCNCc1ccc(-c2ccc3ncnc(Nc4ccc(OCc5cccc(F)c5)c(C(F)(F)F)c4)c3c2)o1,,,,EC50,2000 nM
COC(=O)C1CCN(C(=O)c2ccc(NCc3cnc4nc(N)nc(N)c4n3)cn2)CC1,resazurin,,"10 µM, 72 h",inhibition,10%
NC(=O)CN1C(=O)CNC2(C1=O)C1CC3CC(C1)CC2C3 (centres unmarked),,,"pH 7.4, blood stage",IC50,200000 nM
COc1cc(Nc2ncc3c(C)nc(-c4cccc(Oc5ccccc5)c4)n3n2)cc(OC)c1OC,,,,EC50,794 nM
Cc1ccc2nc(-c3ccc(Cl)cc3)cn2c1,,,48 h,EC90,> 20000 nM
C[C@@H](Oc1cc(-n2cnc3ccc(OCC4CCN(C)CC4)cc32)sc1C(N)=O)c1ccccc1Cl,,,,EC50,15.8 nM
N=C(N)c1ccc(OCCCCCOc2ccc(C(=N)N)cc2)cc1,,,,EC90,6.2 nM
NC(=O)C1CCN(C(=O)c2ccc(NCc3cnc4nc(N)nc(N)c4n3)cc2)CC1,resazurin,,"10 µM, 72 h",inhibition,12%
Cc1ccc2nc(-c3ccc(F)c(F)c3)c(CN3CCN(C4CCCCC4)CC3)n2c1,,,48 h,EC90,> 20000 nM
NS(=O)(=O)c1ccc(Nc2cc(-c3ccc(O)c(F)c3)n[nH]2)cc1,,,,EC50,6310 nM
C#CCN(Cc1cnc2nc(N)nc(N)c2n1)c1ccc(C(=O)N2CCC(C(=O)OC)CC2)cc1,resazurin,,"10 µM, 72 h",inhibition,23%
